Test [1] concerns the target Mitogen-activated protein kinase 10 (Rattus norvegicus) (UniProt P49187). Kind of test: Inhibition of rat c-Jun N-terminal kinase-3 at 30 uM. Put shortly: (§1)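 Kinase activity assayed with ATP at 100 µM, deliberately higher than usual assay ATP levels because the inhibitors are assumed ATP-competitive. Results are reported as percent inhibition of each kinase.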
For test [2], the target named is RAC-alpha serine/threonine-protein kinase (Homo sapiens) (UniProt P31749). In words: Inhibition of human Protein kinase B alpha at 30 uM. The gist of the method:
as §1

For test [3], the target named is Mitogen-activated protein kinase 14 (Homo sapiens) (UniProt Q16539). Kind of test: Inhibition of human stress-activated protein kinase-2 alpha (p38 MAP-kinase) at 30 uM. The gist of the method: as §1
Test [4] has as its target Dual specificity mitogen-activated protein kinase kinase 1 (Homo sapiens) (UniProt Q02750). In words: Inhibition of human Mitogen activated protein kinase kinase 1 (MEK1) at 30 uM. Put shortly:
as §1

Test [5] has as its target Protein kinase C alpha type (Homo sapiens) (UniProt P17252). Kind of test: Inhibition of human Protein kinase C alpha. Details: concentration or dose not given beside the values. The settings on record: concentration not given here.
Test [6] deals with cAMP-dependent protein kinase (PKA) (Homo sapiens) (UniProt P22694+P17612+P22612). Kind of test: Inhibition of human cAMP-dependent protein kinase (PKA). Details: concentration or dose not given beside the values. The note with it: concentration not given here. The class given is protein assay.
The target in test [7] is Ca2+/calmodulin-dependent protein kinase II (CaM kinase II) (Rattus norvegicus) (UniProt P11275+P08413+P15791+P11730). In words: Inhibition of rat Calcium/calmodulin-dependent protein kinase type II at 30 uM. The class given is protein assay. The gist of the method:
as §1

In test [8] the target is Glycogen synthase kinase-3 beta (Homo sapiens) (UniProt P49841). In words: Inhibition of human Glycogen synthase kinase-3 beta at 30 uM. The gist of the method:
as §1

Test [9] has as its target Mitogen-activated protein kinase 8 (Homo sapiens) (UniProt P45983). Kind of test: Inhibition of human c-Jun N-terminal kinase-1 alpha-1 at 30 uM. Put shortly:
as §1

Test [10] addresses Mitogen-activated protein kinase 9 (Homo sapiens) (UniProt P45984). In words: Inhibition of human c-Jun N-terminal kinase-2 alpha-2 at 30 uM. Put shortly: as §1
Test [11] concerns the target Mitogen-activated protein kinase 1 (Homo sapiens) (UniProt P28482). In words: Inhibition of human Mitogen-activated protein kinase 2 at 30 uM. The gist of the method: as §1
Test [12] addresses Tyrosine-protein kinase Lck (Homo sapiens) (UniProt P06239). Kind of test: Inhibition of human lymphocyte protein tyrosine kinase Lck at 30 uM. Put shortly:
as §1

Test [13] addresses RAF proto-oncogene serine/threonine-protein kinase (Homo sapiens) (UniProt P04049). In words: Inhibition of human RAF proto-oncogene serine/threonine-protein kinase at 30 uM. The gist of the method: as §1
Test [14] addresses Rho-associated protein kinase 2 (Homo sapiens) (UniProt O75116). In words: Inhibition of human Rho-dependent protein kinase-II at 30 uM.

Chain of Mitogen-activated protein kinase 14 (Homo sapiens) (Q16539 whole entry): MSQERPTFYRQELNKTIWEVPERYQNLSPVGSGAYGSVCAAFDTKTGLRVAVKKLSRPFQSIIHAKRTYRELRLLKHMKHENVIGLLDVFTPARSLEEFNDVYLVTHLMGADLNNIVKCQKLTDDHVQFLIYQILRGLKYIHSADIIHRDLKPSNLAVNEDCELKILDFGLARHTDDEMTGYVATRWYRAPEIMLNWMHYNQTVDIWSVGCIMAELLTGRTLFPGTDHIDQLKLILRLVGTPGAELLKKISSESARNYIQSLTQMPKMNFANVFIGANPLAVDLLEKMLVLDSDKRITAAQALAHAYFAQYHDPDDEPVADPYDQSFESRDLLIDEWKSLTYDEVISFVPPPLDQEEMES
Chain of Mitogen-activated protein kinase 9 (Homo sapiens) (P45984 whole entry, looked up): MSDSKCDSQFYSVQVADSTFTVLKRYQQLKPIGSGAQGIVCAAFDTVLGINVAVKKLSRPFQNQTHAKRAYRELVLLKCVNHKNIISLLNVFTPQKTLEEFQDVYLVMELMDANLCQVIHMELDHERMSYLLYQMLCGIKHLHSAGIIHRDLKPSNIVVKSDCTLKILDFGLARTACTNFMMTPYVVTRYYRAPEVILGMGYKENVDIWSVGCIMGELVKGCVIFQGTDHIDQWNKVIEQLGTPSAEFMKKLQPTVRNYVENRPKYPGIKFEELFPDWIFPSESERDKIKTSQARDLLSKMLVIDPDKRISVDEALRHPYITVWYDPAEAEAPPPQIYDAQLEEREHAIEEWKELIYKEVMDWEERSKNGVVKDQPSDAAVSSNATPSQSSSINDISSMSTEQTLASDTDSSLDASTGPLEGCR
Chain of Glycogen synthase kinase-3 beta (Homo sapiens) (P49841 whole entry, looked up): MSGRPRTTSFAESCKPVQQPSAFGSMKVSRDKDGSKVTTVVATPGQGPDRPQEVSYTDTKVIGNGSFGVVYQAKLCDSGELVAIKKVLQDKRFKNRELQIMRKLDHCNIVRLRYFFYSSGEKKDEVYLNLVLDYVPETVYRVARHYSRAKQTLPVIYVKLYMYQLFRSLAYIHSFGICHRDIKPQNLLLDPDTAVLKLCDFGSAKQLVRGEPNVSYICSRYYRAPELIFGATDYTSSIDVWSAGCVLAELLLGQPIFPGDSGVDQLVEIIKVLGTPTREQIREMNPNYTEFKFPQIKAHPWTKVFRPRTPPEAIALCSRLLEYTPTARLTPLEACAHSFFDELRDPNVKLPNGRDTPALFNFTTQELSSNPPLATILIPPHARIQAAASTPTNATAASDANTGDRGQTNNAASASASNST
Chain of Mitogen-activated protein kinase 1 (Homo sapiens) (P28482 whole entry): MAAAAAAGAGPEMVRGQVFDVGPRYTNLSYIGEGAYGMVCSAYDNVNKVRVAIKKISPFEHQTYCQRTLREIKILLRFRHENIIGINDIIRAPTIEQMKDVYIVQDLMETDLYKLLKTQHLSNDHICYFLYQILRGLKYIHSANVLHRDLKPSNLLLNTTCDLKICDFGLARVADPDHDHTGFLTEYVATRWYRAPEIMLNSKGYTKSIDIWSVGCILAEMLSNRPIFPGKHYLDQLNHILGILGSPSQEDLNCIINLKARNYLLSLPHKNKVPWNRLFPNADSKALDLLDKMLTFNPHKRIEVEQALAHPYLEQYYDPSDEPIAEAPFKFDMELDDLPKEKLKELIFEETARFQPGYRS
Chain of Rho-associated protein kinase 2 (Homo sapiens) (O75116 whole entry, looked up): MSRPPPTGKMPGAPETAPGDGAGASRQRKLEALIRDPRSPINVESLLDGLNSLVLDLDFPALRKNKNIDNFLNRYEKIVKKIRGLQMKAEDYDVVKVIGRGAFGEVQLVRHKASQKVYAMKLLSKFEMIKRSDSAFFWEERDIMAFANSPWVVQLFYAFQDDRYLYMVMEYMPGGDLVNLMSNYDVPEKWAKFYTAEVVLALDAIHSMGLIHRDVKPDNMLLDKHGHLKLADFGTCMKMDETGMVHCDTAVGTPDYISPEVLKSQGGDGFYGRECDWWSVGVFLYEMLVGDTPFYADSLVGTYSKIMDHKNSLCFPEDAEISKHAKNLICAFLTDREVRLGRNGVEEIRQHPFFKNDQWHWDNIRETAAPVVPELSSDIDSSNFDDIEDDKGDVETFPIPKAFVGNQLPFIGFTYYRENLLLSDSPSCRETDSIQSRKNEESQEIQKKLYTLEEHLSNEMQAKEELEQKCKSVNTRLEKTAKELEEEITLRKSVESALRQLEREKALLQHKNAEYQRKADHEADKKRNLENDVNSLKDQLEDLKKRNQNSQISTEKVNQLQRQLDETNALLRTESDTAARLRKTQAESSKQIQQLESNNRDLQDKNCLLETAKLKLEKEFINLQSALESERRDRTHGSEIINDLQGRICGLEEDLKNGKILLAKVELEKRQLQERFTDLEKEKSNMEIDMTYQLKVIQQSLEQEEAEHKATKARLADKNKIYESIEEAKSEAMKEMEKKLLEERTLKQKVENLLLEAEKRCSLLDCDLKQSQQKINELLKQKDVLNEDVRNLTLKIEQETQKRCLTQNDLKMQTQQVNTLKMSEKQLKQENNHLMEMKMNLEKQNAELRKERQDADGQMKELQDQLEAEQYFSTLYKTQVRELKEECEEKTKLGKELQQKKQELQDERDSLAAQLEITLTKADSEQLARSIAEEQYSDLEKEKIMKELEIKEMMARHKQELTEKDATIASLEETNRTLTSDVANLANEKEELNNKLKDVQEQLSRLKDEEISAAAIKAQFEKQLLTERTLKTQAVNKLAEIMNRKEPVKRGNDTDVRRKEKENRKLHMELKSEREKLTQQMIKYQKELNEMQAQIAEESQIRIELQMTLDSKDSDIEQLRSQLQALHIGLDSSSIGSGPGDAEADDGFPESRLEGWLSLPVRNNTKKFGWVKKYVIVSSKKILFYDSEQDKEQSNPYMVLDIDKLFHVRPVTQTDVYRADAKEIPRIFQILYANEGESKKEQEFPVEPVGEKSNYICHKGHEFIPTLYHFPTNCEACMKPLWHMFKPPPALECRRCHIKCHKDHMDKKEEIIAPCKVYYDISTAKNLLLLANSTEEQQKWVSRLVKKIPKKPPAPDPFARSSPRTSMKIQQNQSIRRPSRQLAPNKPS
Chain of RAF proto-oncogene serine/threonine-protein kinase (Homo sapiens) (P04049 whole entry): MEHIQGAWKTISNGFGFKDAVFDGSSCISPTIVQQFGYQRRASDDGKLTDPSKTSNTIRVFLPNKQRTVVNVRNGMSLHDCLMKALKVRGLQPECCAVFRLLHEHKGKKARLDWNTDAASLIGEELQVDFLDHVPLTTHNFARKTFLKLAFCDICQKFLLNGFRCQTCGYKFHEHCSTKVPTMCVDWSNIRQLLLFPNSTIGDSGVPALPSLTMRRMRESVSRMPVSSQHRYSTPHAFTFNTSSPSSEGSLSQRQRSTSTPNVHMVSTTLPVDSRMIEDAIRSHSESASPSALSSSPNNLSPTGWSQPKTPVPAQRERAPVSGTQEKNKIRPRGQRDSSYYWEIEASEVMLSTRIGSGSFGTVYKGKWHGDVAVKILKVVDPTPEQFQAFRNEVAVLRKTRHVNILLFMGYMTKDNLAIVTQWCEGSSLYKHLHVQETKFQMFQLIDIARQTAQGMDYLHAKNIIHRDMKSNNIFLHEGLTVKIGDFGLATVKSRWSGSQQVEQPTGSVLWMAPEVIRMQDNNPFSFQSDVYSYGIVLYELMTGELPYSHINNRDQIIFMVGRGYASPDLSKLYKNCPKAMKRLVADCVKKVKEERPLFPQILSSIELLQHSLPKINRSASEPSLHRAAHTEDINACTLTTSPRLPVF
Chain of Mitogen-activated protein kinase 8 (Homo sapiens) (P45983 whole entry): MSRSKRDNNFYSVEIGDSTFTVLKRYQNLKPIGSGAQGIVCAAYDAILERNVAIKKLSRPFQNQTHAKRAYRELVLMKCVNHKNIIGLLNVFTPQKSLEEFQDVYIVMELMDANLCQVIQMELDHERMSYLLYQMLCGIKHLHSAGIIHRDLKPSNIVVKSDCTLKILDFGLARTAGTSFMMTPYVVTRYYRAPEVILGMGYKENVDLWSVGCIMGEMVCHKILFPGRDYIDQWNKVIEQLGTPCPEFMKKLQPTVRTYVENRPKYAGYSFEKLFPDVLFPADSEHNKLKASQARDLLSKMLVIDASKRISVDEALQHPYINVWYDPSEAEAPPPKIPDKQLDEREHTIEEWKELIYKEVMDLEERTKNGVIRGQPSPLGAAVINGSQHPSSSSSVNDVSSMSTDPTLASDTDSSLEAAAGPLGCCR
Chain of RAC-alpha serine/threonine-protein kinase (Homo sapiens) (P31749 whole entry): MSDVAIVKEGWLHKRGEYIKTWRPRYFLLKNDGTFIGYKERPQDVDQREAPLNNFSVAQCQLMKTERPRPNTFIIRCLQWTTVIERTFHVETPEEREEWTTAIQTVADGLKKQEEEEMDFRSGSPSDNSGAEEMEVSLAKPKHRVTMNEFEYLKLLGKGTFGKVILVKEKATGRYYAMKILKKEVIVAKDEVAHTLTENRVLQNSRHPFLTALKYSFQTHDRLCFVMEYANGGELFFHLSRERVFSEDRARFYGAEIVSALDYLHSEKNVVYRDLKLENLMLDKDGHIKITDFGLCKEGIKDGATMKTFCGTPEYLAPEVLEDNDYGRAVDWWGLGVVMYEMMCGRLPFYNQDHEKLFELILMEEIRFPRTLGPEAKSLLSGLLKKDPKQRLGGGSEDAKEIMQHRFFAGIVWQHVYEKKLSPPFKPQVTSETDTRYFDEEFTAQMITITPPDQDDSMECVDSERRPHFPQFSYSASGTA
Chain of Tyrosine-protein kinase Lck (Homo sapiens) (P06239 2-509 limits assumed): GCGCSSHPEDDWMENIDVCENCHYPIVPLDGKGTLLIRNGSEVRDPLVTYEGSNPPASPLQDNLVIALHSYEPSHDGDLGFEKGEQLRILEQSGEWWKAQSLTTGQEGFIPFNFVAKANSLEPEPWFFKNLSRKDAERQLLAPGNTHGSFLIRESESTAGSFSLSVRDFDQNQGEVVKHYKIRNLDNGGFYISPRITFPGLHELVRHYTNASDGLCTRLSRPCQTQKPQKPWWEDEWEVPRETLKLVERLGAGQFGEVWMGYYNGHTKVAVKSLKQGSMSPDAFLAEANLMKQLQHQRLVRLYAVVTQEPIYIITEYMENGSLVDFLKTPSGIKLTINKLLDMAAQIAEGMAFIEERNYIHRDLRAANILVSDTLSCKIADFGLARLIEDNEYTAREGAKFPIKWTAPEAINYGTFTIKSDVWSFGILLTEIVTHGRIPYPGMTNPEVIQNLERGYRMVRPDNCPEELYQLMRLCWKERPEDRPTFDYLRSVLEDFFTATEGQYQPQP

Take `Fc1ccc(-[n+]2c[nH]c3ncncc32)cc1`: the inhibition – broadly, the share of the control response that was lost under treatment – in test [1] is 4%; in [2], 0%; in test [3], 0%; in test [4] it was 0%; in [5] it was 2%; in test [6], 0%. Moreover, the inhibition in test [7] worked out at 0%; in test [8], 0%; in test [9], 1%; in test [10] it was 0%; in [11], 0%; in test [12], 9%. Moreover, the inhibition came out at 0% in test [13] and 2% in test [14].

For `Nc1[nH]cnc2ncnc1-2`, the inhibition in [1] amounted to 10%; in [2] it was 0%; in [3], 7%; in test [4], 9%; in test [5] it was 6%; in [6], 14%. For the same compound, the inhibition in test [7] was 0%; in [8], 0%; in test [9], 0%; in [10] it was 0%; in [11] it was 17%; in test [12], 19%. Further, the results for the inhibition in [13] and in test [14] were 14% and 28%, respectively.

With `Cn1c(-c2ccc([S+](C)[O-])cc2)nc2c(Sc3ccccc3)ncnc21` (stereo unspecified), the inhibition in test [1] was determined as 6%; in [2] it was 4%; in test [3], 27%; in [4], 3%; in test [5], 8%; in test [6], 0%. Moreover, the inhibition in test [7] turned out to be 8%; in test [8] it was 4%; in test [9], 0%; in test [10], 0%; in [11], 0%; in test [12], 30%. The inhibition in [13] was 0%; in test [14] it was 1%.

For `Fc1ccc(Cn2cnc3ncnc(Cl)c32)cc1`, the inhibition in [1] worked out at 21%; in [2] it was 0%; in test [3], 17%; in [4] it was 4%; in test [5] it was 13%; in [6] it was 0%. Moreover, the inhibition in test [7] was 8%; in test [8], 0%; in [9], 6%; in test [10], 9%; in [11], 1%; in [12], 0%. The inhibition was found to be 20% in test [13] and 7% in test [14].

Turning to `c1ccc(CSc2ncnc3[nH]cnc23)cc1`, the inhibition in test [1] turned out to be 7%; in test [2], 4%; in test [3], 50%; in [4] it was 7%; in test [5], 11%; in [6], 13%. The inhibition in [7] is 0%; in test [8], 35%; in [9], 1%; in test [10] it was 0%; in test [11], 12%; in test [12], 22%. For the same compound, the inhibition in [13] stood at 53%; in test [14], 28%.

As to `Cn1cnc2c(Nc3ccccc3)ncnc21`, the inhibition was 5% in test [1]; 0% in [2]; 0% in [3]; 4% in test [4]; 2% in test [5]; 0% in test [6]. Besides, the inhibition worked out at 0% in test [7]; 26% in test [8]; 0% in test [9]; 0% in test [10]; 42% in test [11]; 18% in test [12]. The inhibition turned out to be 44% in [13] and 0% in test [14].

As for `Fc1ccc(Cn2cnc3c(Sc4ccc(F)cc4)ncnc32)cc1`, the inhibition in test [1] amounted to 0%; in [2], 0%; in test [3], 27%; in [4], 3%; in test [5], 0%; in test [6], 0%. Further, the inhibition in test [7] is 0%; in test [8], 8%; in test [9], 0%; in test [10], 0%; in test [11], 0%; in test [12], 16%. In addition, the inhibition in [13] and in test [14] was 0% throughout.

Turning to `Clc1ncnc2ncn(Cc3ccccc3)c12`, the inhibition was 11% in [1]; 0% in test [2]; 7% in test [3]; 0% in [4]; 12% in test [5]; 0% in [6]. In addition, the inhibition in test [7] was found to be 0%; in [8] it was 9%; in test [9], 0%; in test [10], 1%; in test [11], 1%; in test [12], 0%. Besides, the inhibition in test [13] came out at 12%; in test [14] it was 6%.

As for `Fc1ccc(Oc2[nH]cnc3ncnc2-3)cc1`, the inhibition in [1] was determined as 0%; in [2], 0%; in [3], 18%; in test [4] it was 0%; in [5], 3%; in [6], 0%. In addition, the inhibition in [7], in test [8], in test [9], in [10], in test [11] and in test [12] was 0% each time. The inhibition in test [13] is 1%; in test [14], 9%.

On to `Cn1cnc2c(-c3ccc(F)cc3)ncnc21`, for which the inhibition in test [1] was 14%; in test [2], 0%; in test [3] it was 16%; in test [4], 1%; in [5] it was 8%; in test [6] it was 0%. The inhibition came to 12% in [7]; 3% in [8]; 5% in [9]; 3% in test [10]; 0% in test [11]; 5% in test [12]. In addition, the results for the inhibition in test [13] and in test [14] were 9% and 10%, respectively.

In the case of `Fc1ccc(C[n+]2c[nH]c3ncncc32)cc1`, the inhibition in [1] stood at 12%; in test [2] it was 8%; in test [3], 5%; in test [4], 0%; in test [5], 15%; in test [6], 0%. Further, the inhibition in test [7] turned out to be 5%; in [8] it was 10%; in test [9] it was 0%; in test [10], 0%; in [11], 4%; in [12], 13%. Also, the inhibition in test [13] turned out to be 7%; in test [14], 4%.

Take `Cn1c(-c2ccc(S(C)(=O)=O)cc2)nc2c(Sc3ccc(F)cc3)ncnc21`: the inhibition in [1] is 5%; in [2] it was 4%; in test [3], 19%; in test [4], 0%; in test [5] it was 7%; in test [6], 3%. The inhibition in test [7] turned out to be 0%; in test [8], 0%; in test [9], 0%; in test [10] it was 2%; in test [11], 0%; in test [12] it was 10%. In addition, the inhibition in test [13] amounted to 6%; in test [14] it was 0%.

With `Cn1cnc2c(Nc3ccc(F)cc3)ncnc21`, the inhibition is 19% in [1]; 0% in test [2]; 13% in [3]; 8% in test [4]; 11% in [5]; 0% in test [6]. In addition, the inhibition in test [7] was found to be 8%; in test [8] it was 14%; in test [9], 5%; in test [10], 6%; in test [11] it was 57%; in [12], 9%. Besides, the inhibition in [13] was determined as 27%; in test [14] it was 7%.

Regarding `Clc1ncnc2c1ncn2Cc1ccccc1`, the inhibition in test [1] came to 16%; in [2], 0%; in [3], 11%; in [4], 3%; in [5], 17%; in test [6], 2%. In addition, the inhibition in test [7] was 7%; in test [8], 0%; in [9], 0%; in test [10], 0%; in test [11] it was 0%; in test [12], 0%. Besides, the results for the inhibition in test [13] and in test [14] were 4% and 3%, respectively.

The record behind these values is ChEMBL document CHEMBL1141882, “Synthesis and biological testing of purine derivatives as potential ATP-competitive kinase inhibitors” (J Med Chem, 2005).
